CHRM5 antagonist – blocks acetylcholine activation of human M5 receptor; CHO-hM5 cells, Fluo-8 calcium fluorescence, ACh EC80; inhibition, % at 3 µM; 360,000 tested, 0.59% active;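 active = inhibition above a per-plate cutoff, the mean of that plate's test compounds plus 3 SD, cut at about 27% in these data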;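 also: 0% = acetylcholine EC80 with DMSO and 100% = DMSO without agonist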
Target sequence (P08912 whole entry, looked up): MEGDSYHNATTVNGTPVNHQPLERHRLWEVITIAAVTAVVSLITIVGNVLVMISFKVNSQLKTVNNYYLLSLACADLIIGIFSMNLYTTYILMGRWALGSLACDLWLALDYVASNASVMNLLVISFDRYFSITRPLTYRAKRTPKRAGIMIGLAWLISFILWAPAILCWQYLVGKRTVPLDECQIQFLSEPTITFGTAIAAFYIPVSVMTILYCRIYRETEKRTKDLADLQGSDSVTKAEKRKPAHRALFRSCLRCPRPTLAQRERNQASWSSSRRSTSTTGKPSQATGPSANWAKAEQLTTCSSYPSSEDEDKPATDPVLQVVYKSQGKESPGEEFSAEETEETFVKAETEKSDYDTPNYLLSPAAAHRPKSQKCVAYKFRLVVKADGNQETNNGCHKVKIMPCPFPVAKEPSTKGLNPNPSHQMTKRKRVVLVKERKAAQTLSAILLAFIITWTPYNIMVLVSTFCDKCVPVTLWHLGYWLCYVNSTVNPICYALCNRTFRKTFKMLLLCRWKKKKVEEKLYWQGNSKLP
M5 ag – CHRM5 agonism in calcium assay; P08912; CHO-K1 hM5 cells, Fluo-8 calcium fluorescence; 0% DMSO wells, 100% maximal acetylcholine response; activation, % at 3 µM; 360,000 tested, 0.19% active;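 active = activation above the run's mean over test compounds plus 3 SD, cut at about 23% in these data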;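 also: signal is peak over basal fluorescence ratio across the kinetic read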
M4 antag – blocks acetylcholine activation of human M4 receptor; P08173; CHO-hM4 cells, ACh EC80, Fluo-8 calcium fluorescence; inhibition, % at 3 µM; 360,000 tested, 0.73% active;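 active = inhibition above its plate's cutoff, the mean inhibition of sample wells plus 3 SD, cut at about 27% in these data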;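 also: 0% = acetylcholine EC80 with DMSO and 100% = DMSO without agonist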
M4 PAM – potentiates acetylcholine response at human M4 receptor; P08173; CHO-K1 hM4/Gqi5, Fluo-8 calcium fluorescence, ACh EC20; 0% = ACh EC20, 100% = maximal ACh; activation, % at 3 µM; 360,000 tested, 0.4% active;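 active = activation above its plate's cutoff, the mean activation of sample wells plus 3 SD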
M4 ag – CHRM4 agonism in calcium assay. CHO-K1 hM4/Gqi5, Fluo-8 calcium fluorescence; vehicle 0%, full acetylcholine response 100%. activation, % at 3 µM. 360,000 tested, 0.14% active. AID 624127;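 active = activation above the run mean over all test wells plus 3 SD, cut at about 32% in these data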;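 also: peak over basal fluorescence ratio per well then scaled between controls; 0% = DMSO wells and 100% = acetylcholine at EC100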
M5 PAM – positive allosteric modulators of human muscarinic M5 receptor; activation, % at 3 µM; CHO-K1 hM5, Fluo-8 calcium, ACh EC20 PAM; 0% = ACh EC20, 100% = ACh EC100; AID 624038; 360,000 tested, 0.3% active;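 active = activation above the run cutoff, the mean activation of all test compounds plus 3 SD, cut at about 18% in these data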
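Probe or stimulus: acetylcholine, EC20 level; Assay system: human M5 receptor in CHO-K1 cells; Schedule: compound preincubation 140 s before EC20 acetylcholine addition; Technique: intracellular calcium via Fluo-8 fluorescence; Dosing: single-point, 3 µM nominal; Read-out basis: percent activation from peak-over-basal fluorescence ratio, scaled EC20-to-EC100 acetylcholine; Repeats: one well per compound, no replicates.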
An asterisk follows results filed as active. Shown are actives, neighbours in structure and some others; about 1.9% of the full set was active somewhere.

What do the screens show for `O=C(Oc1cccc2c(OC(=O)N3CCOCC3)cccc12)N1CCOCC1`?
CHRM5 antagonist: -6; M5 ag: 1; M4 antag: 14; M4 PAM: 8; M4 ag: 0; M5 PAM: 8

Results for COc1ccccc1CNc1nc(NCc2ccccc2OC)c2sccc2n1 ?
CHRM5 antagonist: 25; M5 ag: 3; M4 antag: 11; M4 PAM: -10; M4 ag: 12; M5 PAM: -14

What do the screens show for `CCOc1ccc(N/C(=N/c2nc(C)cc(C)n2)NC(=O)CC)cc1`?
CHRM5 antagonist: 12; M5 ag: -2; M4 antag: 2; M4 PAM: -4; M4 ag: 1; M5 PAM: 0

What do the screens show for `COc1ccc(CN(C)C[C@@H]2OCc3cnnn3CCCC(=O)N([C@H](C)CO)C[C@H]2C)cc1`?
CHRM5 antagonist: -10; M5 ag: 1; M4 antag: 2; M4 PAM: -2; M4 ag: 1; M5 PAM: 1

How did Cc1ccc(S(=O)(=O)N(CC(=O)Nc2ccccc2)C(=O)N2CCN(C)CC2)cc1 do in these assays?
CHRM5 antagonist: 2; M5 ag: 1; M4 antag: 1; M4 PAM: 20*; M4 ag: 0; M5 PAM: 3

Results for O=[N+]([O-])c1ccc2c(c1)Cc1cc(F)ccc1-2 ?
CHRM5 antagonist: -4; M5 ag: -2; M4 antag: 3; M4 PAM: 4; M4 ag: 1; M5 PAM: 0

Results for CC1(c2ccc(OC(F)F)cc2)NC(=O)N(CC(=O)c2ccc3c(c2)OCO3)C1=O (stereo not given) ?
CHRM5 antagonist: 5; M5 ag: 42*; M4 antag: -8; M4 PAM: -8; M4 ag: 40*; M5 PAM: -21

What do the screens show for `Cc1ccc(CNC(=O)C(NS(=O)(=O)c2cccc3nsnc23)C(C)C)cc1` (stereo not given)?
CHRM5 antagonist: 30*; M5 ag: -4; M4 antag: 0; M4 PAM: -5; M4 ag: 2; M5 PAM: -8

What do the screens show for `CC(C)S(=O)(=O)NC(=O)C1(C)CCN1C(=O)Cc1ccccc1` (stereo not given)?
CHRM5 antagonist: 29*; M5 ag: -1; M4 antag: 1; M4 PAM: -1; M4 ag: 1; M5 PAM: -5

Results for COc1ccccc1NC(=O)COC(=O)C1=NN(c2ccccc2)C(=O)CC1 ?
CHRM5 antagonist: -3; M5 ag: 3; M4 antag: -1; M4 PAM: 16; M4 ag: 1; M5 PAM: 19*

What do the screens show for `O=[N+]([O-])c1ccc(S(=O)(=O)c2cccc(C(F)(F)F)c2)nc1`?
CHRM5 antagonist: 17; M5 ag: -2; M4 antag: 46*; M4 PAM: -6; M4 ag: 3; M5 PAM: -2

How did Cc1ccc(C(=O)N2CCN(c3ccc(NC(=S)NC(=O)Cc4ccccc4)cc3)CC2)cc1 do in these assays?
CHRM5 antagonist: 29*; M5 ag: -1; M4 antag: 13; M4 PAM: -9; M4 ag: 4; M5 PAM: -19

How did Cc1cc(C)n2nc(CNS(=O)(=O)c3ccc(C(C)(C)C)cc3)nc2n1 do in these assays?
CHRM5 antagonist: 6; M5 ag: 2; M4 antag: -2; M4 PAM: -1; M4 ag: 2; M5 PAM: 1

What do the screens show for `CCNc1nc(NC(C)C)nc(NS(=O)(=O)c2ccc(N)cc2)n1`?
CHRM5 antagonist: 3; M5 ag: 3; M4 antag: -17; M4 PAM: 30*; M4 ag: 1; M5 PAM: 0

Results for Oc1nc(-c2ccc(Cl)cc2)n2ccncc12 ?
CHRM5 antagonist: 11; M5 ag: -4; M4 antag: -5; M4 PAM: 0; M4 ag: 1; M5 PAM: -1

Screening data as filed in PubChem BioAssay.
